Data on 1 compound can be found in ChEMBL document CHEMBL4725387, “Synthesis and pharmacological evaluation of piperidine (piperazine)-amide substituted derivatives as multi-target antipsychotics” (Bioorg Med Chem Lett, 2020).

Data set [1] relates to Mus musculus. In words: Antipsychotic activity in po dosed mouse assessed as suppression of apomorphine-induced climbing behaviour. It is filed as functional. In outline:
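Mice climbing induced by apomorphine 1.0 mg/kg sc. Test article given po at 0.01, 0.03, 0.1, 0.3 and 1.0 mg/kg in 30% PEG 400. ED50 reported with 95% confidence limits.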

Data set [2] relates to Mus musculus. Nature of the data set: Antipsychotic activity in po dosed mouse assessed as suppression in DOI-induced head twitching response. Format: functional. Summed up: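 Mouse head twitch induced by DOI 1.0 mg/kg ip. Oral pretreatment at 0.01, 0.03, 0.1, 0.3 and 1.0 mg/kg in 30% PEG 400. ED50 reported with 95% confidence limits.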
For data set [3], the system named is Mus musculus. In words: Antipsychotic activity in po dosed mouse assessed as reduction in MK-801-induced hyperlocomotor activity. Format: functional. In outline:
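Mice hyperactivity induced by MK-801 0.3 mg/kg sc, locomotor activity recorded. Oral dosing at 0.01–1.0 mg/kg (five doses) in 30% PEG 400. ED50 reported with 95% confidence limits.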

For data set [4], the system named is Rattus norvegicus. In words: Antipsychotic activity in po dosed rat assessed as suppression in conditioned avoidance response measured after 90 mins by CAR test. It is filed as functional. The conditions noted are these: 1.5 h. In outline:
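Rat conditioned avoidance responding tested 90 min after a single oral dose of 0.05, 0.15, 0.45 or 1.35 mg/kg in 30% PEG 400. n = 10 per group. Mean ± SEM, compared with vehicle (P < 0.05). ED50 reported.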

Data set [5] is described as follows: Induction of catalepsy in po dosed mouse by vertical grid and elevated bar test. Format: organism-based. The conditions noted are these: in vivo. In outline: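 Mouse catalepsy scored by vertical grid and elevated bar tests. Oral doses of 1, 5, 15, 45 and 100 mg/kg in 30% PEG 400. ED50 reported with 95% confidence limits.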
Data set [6] relates to Rattus norvegicus. In words: Memory enhancement effect in rat assessed as increase in total exploratory time for novel objects at 0.1 mg/kg, po administered 1 hr prior to acquisition trial and measured after 24 hrs by novel object recognition test. Format: functional, organism-based. The conditions noted are these: time 25.0 hrs.

Activity calls are given as the source filed them. The calls are words filed in the database; no cut-off is given here.

Consider `Cc1nc2n(c(=O)c1CCN1CCC(c3noc4cc(F)ccc34)CC1)CCCC2` [RISPERIDONE], for which the median effective dose (ED50) in the data set on Mus musculus [1] was determined as 0.025 mg/kg; with Mus musculus [2], 0.019 mg/kg; in the data set on Mus musculus [3], 0.011 mg/kg; in the data set with Rattus norvegicus [4] it was 0.49 mg/kg; in data set [5], 1.2 mg/kg. In addition, in the data set with Rattus norvegicus [6], the outcome was inactive.
